The values below come from ChEMBL document CHEMBL3875163, “Novel urea and bis-urea primaquine derivatives with hydroxyphenyl or halogenphenyl substituents: Synthesis and biological evaluation” (Eur J Med Chem, 2016).

SMILES strings stand for the structures.

Assay [1] in a line: Growth inhibition of human CEM cells after 72 hrs by MTT assay. The class given is functional, cell-based. Particulars: CCRF-CEM. A general note: Formazan colour is commonly taken as a measure of viable cells.
Assay [2] in a line: Growth inhibition of human MIAPaCa2 cells after 72 hrs by MTT assay. Particulars: MIA PaCa-2, 72 h. In kind it is functional, cell-based.
Assay [3] can be described thus: Growth inhibition of human NCI-H460 cells after 72 hrs by MTT assay. In kind it is functional, cell-based. Particulars: NCI-H460, 72 h. A digest of the protocol: (§1)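 Modified NCI DTP protocol: cells in DMEM with 10% FBS, 2 mM glutamine, antibiotics, 37 °C, 5% CO2; seeded 1 × 10^4 to 3 × 10^4 cells/ml on day 0, exposed to five 10-fold dilutions (10^-8 to 10^-4 M) for 72 h; solvent control. MTT read-out; quadruplicate points in three experiments; IC50 by linear regression of growth percentages bracketing 50%.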

Assay [4] is described as follows: Growth inhibition of human SW620 cells after 72 hrs by MTT assay. Particulars: SW-620, 72 h. The class given is functional, cell-based. The method in brief: as §1
Assay [5] can be described thus: Growth inhibition of human Molt4/C8 cells after 72 hrs by MTT assay. In kind it is functional, cell-based. Particulars: MOLT-4, 72 h.
Assay [6] is described as follows: Growth inhibition of human HeLa cells after 72 hrs by MTT assay. The class given is functional, cell-based.
Assay [7] in a line: Antioxidant activity assessed as DPPH radical scavenging activity at 100 uM after 20 mins relative to control. In kind it is functional. A digest of the protocol: (§2)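 Compound in DMSO added to DPPH in absolute ethanol, 0.1 mM final; absorbance at 517 nm after 20 and 60 min at room temperature. At least triplicate.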
For orientation: DPPH is a stable violet radical that fades when it is reduced.

Assay [8] concerns Glycine max. Briefly: Inhibition of soybean LOX assessed as reduction in conversion of sodium linoleate to 13-hydroperoxylinoleic acid at 1 x 10^-4 M relative to control. A digest of the protocol:
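Soybean lipoxygenase incubated at room temperature with sodium linoleate (0.1 mM) and test compound (DMSO stocks); formation of 13-hydroperoxylinoleic acid read at 234 nm. Single-point screening at 1 × 10^-4 M; IC50 from several concentrations. At least triplicate.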

Assay [9] can be described thus: Growth inhibition of human MCF7 cells after 72 hrs by MTT assay. The conditions noted are these: MCF7, 72 h. The class given is functional, cell-based. The method in brief: as §1
Assay [10] in a line: Antioxidant activity assessed as inhibition of AAPH-induced linoleic acid lipid peroxidation at 1 x 10^-4 M by UV-absorbance method relative to control. The class given is functional. The method in brief: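 Linoleic acid peroxidation: 16 mM sodium linoleate dispersion in 0.05 M phosphate buffer pH 7.4 at 37 °C under air, initiated by AAPH (40 mM solution); compound at 1 × 10^-4 M; oxidation followed at 234 nm. At least triplicate.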

Assay [11] in a line: Antioxidant activity assessed as DPPH radical scavenging activity at 100 uM after 60 mins relative to control. In kind it is functional. The method in brief: as §2
Assay [12] in a line: Growth inhibition of mouse L1210 cells after 72 hrs by MTT assay. The class given is functional, cell-based. Particulars: L1210, 72 h.

Consider `COc1cc(NC(C)CCCNC(=O)NNC(=O)Nc2cccc(Cl)c2)c2ncccc2c1` (stereo unspecified), for which the IC50 in [1] was 81 µM; in [2] it was 74 µM; in [3], 32 µM; in assay [4], 25 µM; in [5], 93 µM; in [6], 44 µM. Besides, the IC50 amounted to 0.22 µM in assay [9] and 27 µM in assay [12]. The figures for the Activity in [7] and in assay [11] were 97.9% and 95.1%, respectively. Also, the results for the inhibition in [8] and in assay [10] were 48.4% and 70.8%, respectively.
`COc1cc(NC(C)CCCNC(=O)NNC(=O)Nc2ccc(Cl)cc2)c2ncccc2c1` (stereo unspecified): the 50% inhibitory concentration (IC50) in assay [1] was 108 µM; in assay [2], not below 250 µM; in assay [3] it was 63 µM; in assay [4] it was 48 µM; in assay [5], 186 µM; in [6], 120 µM. For the same compound, the half-maximal inhibitory concentration (IC50) in assay [9] is 0.18 µM; in assay [12], 58 µM. Moreover, the results for the Activity in [7] and in assay [11] were 97.6% and 100%, respectively. Also, the inhibition turned out to be 39% in assay [8] and 42.1% in assay [10].
`COc1cc(NC(C)CCCNC(=O)Nc2cccc(F)c2)c2ncccc2c1` (stereo unspecified): the 50% inhibitory concentration (IC50) in assay [1] stood at 21 µM; in [2], 22 µM; in [3], 24 µM; in assay [4], 27 µM; in assay [5] it was 23 µM; in assay [6], 18 µM. Moreover, the 50% inhibitory concentration (IC50) in assay [9] is 18 µM; in [12] it was 19 µM. Besides, the figures for the inhibition in [8] and in assay [10] were 44.6% and 74.3%, respectively. In [11], the Activity is 26%.
On to `COc1cc(NC(C)CCCNC(=O)NNC(=O)Nc2ccc(Br)cc2)c2ncccc2c1` (stereo unspecified), for which the IC50 in assay [1] was 110 µM; in [2], 231 µM; in [3], 27 µM; in assay [4] it was 17 µM; in [5], 209 µM; in assay [6], 101 µM. Further, the results for the concentration for half-maximal inhibition (IC50) in assay [9] and in assay [12] were 0.1 µM and 51 µM, respectively. Moreover, the Activity amounted to 96.9% in assay [7] and 99% in [11]. Also, the inhibition in [8] came to 28%.
Consider `COc1cc(NC(C)CCCNC(=O)NNC(=O)Nc2cccc(O)c2)c2ncccc2c1` (stereo unspecified), for which the IC50 in [1] is 143 µM; in assay [2], 129 µM; in assay [3] it was more than 100 µM; in [4], 17 µM; in assay [5], 85 µM; in [6], 180 µM. In addition, the figures for the 50% inhibitory concentration (IC50) in [9] and in assay [12] were 1.1 µM and 160 µM, respectively. In addition, the Activity worked out at 96.5% in [7] and 100% in [11]. In addition, the inhibition was 41.6% in [8] and 52.2% in [10].
In the case of `Cc1c(C)c2c(c(C)c1O)CCC(C)(C(=O)O)O2` (stereo unspecified), the inhibition in [10] came out at 76%.
Take `COc1cc(NC(C)CCCNC(=O)Nc2cccc(Cl)c2)c2ncccc2c1` (stereo unspecified): the IC50 in [1] was found to be 22 µM; in [2] it was 21 µM; in [3] it was 37 µM; in assay [4], 26 µM; in assay [5] it was 21 µM; in assay [6], 17 µM. The IC50 in assay [9] is 11 µM; in assay [12], 17 µM. Also, the results for the inhibition in [8] and in assay [10] were 11.8% and 84.1%, respectively. Further, the Activity in assay [11] came out at 35.7%.
With `COc1cc(NC(C)CCCNC(=O)Nc2ccc(F)cc2)c2ncccc2c1` (stereo unspecified), the IC50 came to 26 µM in assay [1]; 21 µM in assay [2]; 26 µM in [3]; 25 µM in [4]; 24 µM in assay [5]; 20 µM in assay [6]. For the same compound, the half-inhibitory concentration (IC50) turned out to be 26 µM in assay [9] and 18 µM in assay [12]. For the same compound, the inhibition in assay [8] was 39.8%; in [10], 64.4%. Besides, the Activity in [11] is 24.7%.

One may read the IC50 as the concentration that inhibits the measured activity by half. A lower IC50 goes with greater potency in that assay. By inhibition is commonly meant the change of the read-out against control, counted positive when it falls.
